Published values gathered from unrelated publications.
Organism: Staphylococcus aureus
Read-out: microbial growth

| Structure (SMILES) | assay | test system | setting | MIC |
| --- | --- | --- | --- | --- |
| CC(C)Oc1c(NC(=O)c2ccc(NC(=O)[C@H](CC(N)=O)NC(=O)c3ccc(NC(=O)c4ccc(F)cc4)cc3)cc2)ccc(C(=O)Nc2ccc(C(=O)O)cc2)c1O | – | ATCC29213 | – | 2 µg/mL |
| CCCCCCCCCC(=O)Oc1c(C)c(O)c(C(=O)/C=C/c2ccccc2)c(OC)c1C | broth dilution | ATCC25923 | – | > 5000 µg/mL |
| CC1=NN(CNc2ccc(O)cc2)C(=O)C1=NNn1c(-c2ccccc2)nc2ccccc2c1=O | broth dilution | – | 24 h | 53.5 µM |
| CC(C)Oc1c(NC(=O)c2ccc(NC(=O)[C@H](CC(N)=O)NC(=O)c3ccc(NC(=O)c4ccc(NC(N)=O)cc4)cc3)cc2)ccc(C(=O)Nc2ccc(C(=O)O)cc2)c1O | – | ATCC29213 | – | 64 µg/mL |
| O=C(Nc1ccccc1F)c1ccccc1O | broth dilution | ATCC29213 | – | 32 µg/mL |
| CC(C)Oc1c(NC(=O)c2ccc(NC(=O)[C@H](CC(N)=O)NC(=O)c3ccc(NC(=O)c4ccc(C#N)nc4)cc3)cc2)ccc(C(=O)Nc2ccc(C(=O)O)cc2)c1O | – | ATCC29213 | – | 64 µg/mL |
| O=C1NC(=S)N/C1=C\c1ccc(-c2ccc(N(c3ccccc3)c3ccccc3)cc2)c2ccccc12 | broth dilution | ATCC25923 | – | > 1000 µg/mL |
| O=C(CCCCCCCCCC[P+](c1ccccc1)(c1ccccc1)c1ccccc1)Nc1ccc(O)c(O)c1.[Br-] | broth dilution | ATCC43300 MRSA | 18 h | 16 µg/mL |
| O=[N+]([O-])c1ccc(-c2nc3ccccc3[nH]2)cc1 | broth dilution | ATCC29213 MSSA | – | 128 µg/mL |
| CNC(=O)c1ccc(NC(=O)Nc2ccc(Cl)c(C(F)(F)F)c2)cc1 | – | NCTC8325 | 24 h | 30 µM |
| O=C1NC(=S)N/C1=C\c1c2ccccc2c(-c2ccc(N(c3ccccc3)c3ccccc3)cc2)c2ccccc12 | broth dilution | ATCC6538 | – | > 1000 µg/mL |
| Cc1cc(C)cc(NC(=O)CN(C)S(=O)(=O)c2ccc3[nH]c4c(c3c2)CCCC4)c1 | – | – | – | > 128 µg/mL |
| CN(C)[C@@H]1C(O)=C(C(N)=O)C(=O)[C@@]2(O)C(O)=C3C(=O)c4c(O)cccc4[C@@](C)(O)[C@H]3C[C@@H]12 | – | ATCC43300 | – | 2 µg/mL |
| CNC(=O)c1ccc2c(c1)NC(=O)/C2=C(\Nc1cccc(CN(C)C)c1)c1ccccc1 | – | NCTC8325 | – | > 30 µM |
| CO[C@H]1/C=C/O[C@@]2(C)Oc3c(C)c(O)c4c(O)c(c(/C=N/N5CCN(C)CC5)c(O)c4c3C2=O)NC(=O)/C(C)=C\C=C\[C@H](C)[C@H](O)[C@@H](C)[C@@H](O)[C@@H](C)[C@H](OC(C)=O)[C@@H]1C | broth dilution | ATCCBAA44 | – | 2 µg/mL |
| COc1ncc(-c2ccc3nccc(-c4ccnnc4)c3c2)cc1NS(=O)(=O)c1ccc(F)cc1F | – | NCTC8325 | – | > 30 µM |
| Cc1cccc(NCc2ccc(Oc3ccccn3)cc2)c1 | – | – | – | > 6.2 µg/mL |
| C/C=C(\C)c1cc(OC(=O)c2c(O)c(C)c(O)c(Cl)c2/C(C)=C/C)c(C)c(O)c1C(=O)O | broth dilution | 16339 | – | 64 µg/mL |
| O=C(Nc1ccc2c(c1)OC(F)(F)O2)Nc1ccc(Cl)c(C(F)(F)F)c1 | – | NCTC8325 | – | 0.3 µM |
| CN[C@H](CC(C)C)C(=O)N[C@H]1C(=O)N[C@@H](CC(N)=O)C(=O)N[C@H]2C(=O)N[C@H]3C(=O)N[C@H](C(=O)N[C@H](C(=O)O)c4cc(O)cc(O)c4-c4cc3ccc4O)[C@H](O)c3ccc(c(Cl)c3)Oc3cc2cc(c3O[C@@H]2O[C@H](CO)[C@@H](O)[C@H](O)[C@H]2O[C@H]2C[C@](C)(N)[C@H](O)[C@H](C)O2)Oc2ccc(cc2Cl)[C@H]1O | broth dilution | ATCC6538 | – | 0.49 µg/mL |
| CC(=O)NC[C@H]1CN(c2ccc(N3CCOCC3)c(F)c2)C(=O)O1 | broth dilution | MRSA NRS384 USA300 | drug-resistant strain | 2 µg/mL |

| Structure (SMILES) | assay | test system | setting | MIC |
| --- | --- | --- | --- | --- |
| CC(C)Oc1c(NC(=O)c2ccc(NC(=O)[C@H](CC(N)=O)NC(=O)c3ccc(NC(=O)c4ccc5c(c4)COC5=O)cc3)cc2)ccc(C(=O)Nc2ccc(C(=O)O)cc2)c1O | – | ATCC29213 | – | 1 µg/mL |
| O=C1NC(=O)/C(=C\c2ccc3nccnc3c2)S1 | – | NCTC8325 | – | > 30 µM |
| CC(C)Oc1c(NC(=O)c2ccc(NC(=O)[C@H](CC(N)=O)NC(=O)c3ccc(NC(=O)C(C)Oc4ccc(C#N)cc4)cc3)cc2)ccc(C(=O)Nc2ccc(C(=O)O)cc2)c1O (stereo partly drawn) | – | ATCC29213 | – | > 64 µg/mL |
| CCOc1ccc(-c2nc3ccccc3n2Cc2ccccc2)cc1 | broth dilution | ATCC29213 MSSA | – | 64 µg/mL |
| O=[N+]([O-])c1cnc2ccccc2c1O | – | – | – | > 128 µg/mL |
| C/C=C(\C)c1cc(O)c(C)c(OC(=O)c2c(C)cc(O)c(Cl)c2O)c1 | – | MRSA | – | 8 µg/mL |
| COC(=O)c1cc(Sc2ccc(NC(=O)Nc3ccc(Cl)c(C(F)(F)F)c3)cc2)ccn1 | – | NCTC8325 | 24 h | 3 µM |
| Cc1ccc(C)n1-c1ccc(-c2nnc(-c3c(Cl)cccc3Cl)[nH]2)cc1 | broth dilution | ATCC11632 | 18 h | 1 µg/mL |
| CCOc1ccc(-c2nc3ccc(C)cc3[nH]2)cc1 | broth dilution | ATCC29213 MSSA | – | 128 µg/mL |
| CC[C@H]1OC(=O)[C@H](C)[C@@H](O[C@H]2C[C@@](C)(OC)[C@@H](O)[C@H](C)O2)[C@H](C)[C@@H](O[C@@H]2O[C@H](C)C[C@H](N(C)C)[C@H]2O)[C@](C)(O)C[C@@H](C)C(=O)[C@H](C)[C@@H](O)[C@]1(C)O | – | 156 | clinical isolate | > 100 µM |
| O=C(Nc1ncc([N+](=O)[O-])s1)C1CCCCC1 | broth dilution | MRSA | – | 125 µM |
| Cc1ccc(C)n1-c1ccc(-c2nnc(-c3ccccc3Cl)[nH]2)cc1 | broth dilution | ATCC11632 | 18 h | 2 µg/mL |
| CNC(=O)c1cc(COc2nnc(Nc3ccc(Cl)cc3)c3ccoc23)ccn1 | – | NCTC8325 | – | > 30 µM |
| COCCCNC(=N)c1ccc(NC(=O)c2ccc(C(=O)Nc3ccc(C(=N)NCCCOC)cc3)cc2)cc1 | – | – | – | 4 µg/mL |
| Cn1cnc2c(F)c(Nc3ccc(Br)cc3Cl)c(C(=O)NOCCO)cc21 | – | NCTC8325 | – | > 30 µM |
| CCOc1ccc(-c2nc3ccccc3[nH]2)cc1 | broth dilution | ATCC29213 MSSA | – | 256 µg/mL |
| C/C=C(\C)c1cc(O)c(C)c(OC(=O)c2c(C)c(Cl)c(O)c(Cl)c2O)c1 | broth dilution | 6917 | – | 8 µg/mL |
| Cc1ccc2nc(-c3c4ccccc4cc4ccccc34)[nH]c2c1 | broth dilution | ATCC29213 MSSA | – | 64 µg/mL |
| NC[C@@H]1O[C@H](O[C@H]2[C@@H](O)[C@H](O[C@@H]3[C@@H](O)[C@H](N)C[C@H](N)[C@H]3O[C@H]3O[C@H](CN)[C@@H](O)[C@H](O)[C@H]3N)O[C@@H]2CO)[C@H](N)[C@@H](O)[C@@H]1O | – | NEWMAN | – | 5 to 10 µg/mL |
| O=C(O)CN1C(=O)/C(=C/c2c3ccccc3c(-c3ccc(N(c4ccccc4)c4ccccc4)cc3)c3ccccc23)NC1=S | broth dilution | ATCC43300 | – | > 1000 µg/mL |
| CN(C)c1ccc(-c2nc3ccccc3[nH]2)cc1 | broth dilution | ATCC29213 MSSA | – | 64 µg/mL |
